The values that follow come from ChEMBL document CHEMBL1133504 (J Med Chem, 2000).

Series [1] can be described thus: Evaluated for Pharmacokinetic property: Area under the curve. Format: ADME. On the set-up: concentration or dose not given beside the values.
Series [2] in a line: Evaluated for time required to reach maximum concentration in plasma. It is filed as ADME.
In series [3] the test system is Syrian golden hamster. Nature of the series: Suppression of Hamster ethanol intake by 0.07 mmol o.d. i.p. Format: functional, Mesocricetus auratus. Put shortly:
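Male Syrian golden hamsters (80-120 g) at 23 °C on a 12/12-h cycle had free access to chow, water and 15% ethanol. Baseline was 6 days of daily ip saline with 0.5% DMSO. Then 0.07 mmol ip daily for 6 days. 24-h ethanol intake recorded. Mean ± SD of 4-6 hamsters.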

The target of series [4] is Monoamine oxidase (Mesocricetus auratus). Nature of the series: Inhibition of Hamster Liver mitochondrial Monoamine oxidase.
Series [5] concerns Aldehyde dehydrogenase, mitochondrial (Mesocricetus auratus). Briefly: Accumulation of 5 HIAL in isolated Hamster Liver Mitochondria at 3 uM.
Series [6] has the same test system. Briefly: Accumulation of 5 HIAL in isolated Hamster Liver Mitochondria at 9 uM.
For series [7] the test system is unchanged. Briefly: Accumulation of 5 HIAL in isolated Hamster Liver Mitochondria at 0.3 uM.
Series [8] shares this test system. Nature of the series: Accumulation of 5 HIAL in isolated Hamster Liver Mitochondria at 0.9 uM.
For series [9], the species on record is Mesocricetus auratus. Nature of the series: Evaluated for percentage inhibition of 5-HIAA formation in isolated Hamster Liver Mitochondria at the 9 uM.
The species entered for series [10] is Mesocricetus auratus. Nature of the series: Evaluated for the 5-HIAL accumulation in isolated Hamster Liver Mitochondria at the 3 uM.

The structures appear in SMILES notation.

In turn, `O=C(O)CCCCCCCCCCOc1ccc2c(=O)c(-c3ccc(O)cc3)coc2c1` yielded an AUC in series [1] of 56 nM hr ml. In series [2], the Tmax is 0.5 h. Besides, the Suppression in series [3] was found to be 86%.
As for `O=c1c(-c2ccc(O)cc2)coc2cc(O[C@@H]3O[C@H](CO)[C@@H](O)[C@H](O)[C@H]3O)ccc12` [DAIDZIN], the AUC in series [1] stood at 120 nM hr ml. Besides, the Tmax in series [2] was determined as 1 h. The same compound had a Suppression in series [3] of 62%.
`O=C(O)CCCCCOc1ccc2c(=O)c(-c3ccc(O)cc3)coc2c1` registered an AUC in series [1] of 77 nM hr ml. Besides, the Tmax in series [2] was determined as 0.5 h. Further, the Suppression in series [3] amounted to 69%.
In turn, `O=c1c(-c2ccc(O)cc2)coc2cc(OCCCBr)ccc12` registered an AUC in series [1] of 73 nM hr ml. The Tmax in series [2] came out at 2 h. Moreover, in [3], the Suppression came to 0%. For the same compound, the IC50 in series [4] was determined as 150 nM. The Control came to 34.7% in [5], 20.5% in series [6], 75.8% in series [7] and 57.8% in series [8].
In [1], `CCOc1ccc2c(=O)c(-c3ccc(O)cc3)coc2c1` registered an AUC of 38 nM hr ml. In addition, in series [2], the Tmax came out at 1 h. The Suppression in series [3] amounted to 0%. In series [4], the IC50 came to 300 nM. Further, the Control came to 34.3% in series [5], 17.8% in series [6], 88.6% in series [7] and 62.9% in [8].
The compound `O=c1c(-c2ccc(O)cc2)coc2cc(OCCCCCCBr)ccc12` returned an AUC in [1] of 62 nM hr ml. In addition, in series [2], the Tmax stood at 2 h. In addition, in series [3], the Suppression was found to be 29%. Also, in series [4], the IC50 amounted to 2000 nM. The Control in series [5] stood at 108%; in series [6] it was 74%; in series [7], 144%; in series [8], 112%.
As to `COc1ccc(-c2coc3cc(O)cc(O)c3c2=O)cc1` [BIOCHANIN], the AUC in [1] worked out at 99 nM hr ml. Further, in series [2], the Tmax worked out at 1 h. In series [3], this compound had a Suppression of 0%.
For `O=c1c(-c2ccc(O)cc2)coc2cc(O)cc(O)c12` [GENISTEIN], in that order: 134 nM hr ml, 1 h and 0%.
In series [1], `O=c1c(-c2ccc(O)cc2)coc2cc(OCCC3OCCCO3)ccc12` came in with an AUC of 99 nM hr ml. Also, in series [2], the Tmax turned out to be 0.5 h. This compound displayed a Suppression in series [3] of 32%. This compound also came in with an IC50 in series [4] of 7000 nM. Further, the Control in series [5] amounted to 141%; in series [6], 86.1%; in series [7], 165%; in series [8], 176%.
On to `O=c1c(-c2ccc(O)cc2)coc2cc(OCC(O)CO)ccc12` (stereo not drawn), for which the AUC in series [1] stood at 141 nM hr ml. The Tmax in [2] was found to be 0.5 h. In series [3], the Suppression is given as 0%. The compound also yielded an IC50 in series [4] of 1700 nM. Further, the Control in series [5] is 63%; in [6] it was 30.5%; in [7], 112%; in series [8], 97.5%.
As to `C=CCOc1ccc2c(=O)c(-c3ccc(O)cc3)coc2c1`, the AUC in [1] worked out at 29 nM hr ml. For the same compound, in [2], the Tmax came to 1 h. Further, the Suppression in series [3] is on record as 0%. Further, in [4], the IC50 is 450 nM. Also, the Control in [5] came out at 56.1%; in series [6], 26.7%; in [7], 106%; in [8] it was 91%.
In turn, `O=c1c(-c2ccc(O)cc2)coc2cc(O)ccc12` [DAIDZEIN] yielded an AUC in series [1] of 130 nM hr ml. The time of peak concentration (Tmax) in [2] worked out at 1 h. The same compound came in with a Suppression in series [3] of 22%. In addition, the inhibition in series [9] was found to be 80.6%.
In turn, `O=C(O)CCCCCCCCCOc1ccc2c(=O)c(-c3ccc(O)cc3)coc2c1` yielded an AUC in series [1] of 73 nM hr ml. The Tmax in [2] came out at 0.5 h. This compound yielded a Suppression in series [3] of 84%. The compound also gave an IC50 in [4] of 10000 nM. Further, the Control stood at 189% in series [5], 129% in series [6], 234% in [7] and 233% in series [8].
`O=c1cc(-c2ccccc2)oc2c(O)c(O)ccc12` [7,8-DIHYDROXYFLAVONE] gave an AUC in series [1] of 111 nM hr ml. Moreover, the Tmax in [2] amounted to 0.5 h. In [3], this compound registered a Suppression of 0%. In series [10], this compound came in with a Control of 79.1%.
Regarding `O=C(O)CCCCCCOc1ccc2c(=O)c(-c3ccc(O)cc3)coc2c1`, the AUC in series [1] was determined as 68 nM hr ml. In series [2], the Tmax worked out at 0.5 h. The compound further showed a Suppression in series [3] of 69%. Besides, the IC50 in [4] is 2100 nM. Moreover, the Control came out at 228% in series [5], 192% in [6], 310% in series [7] and 265% in series [8].
In series [1], `O=c1cc(-c2ccccc2)oc2cc(O)cc(O)c12` [CHRYSIN] had an AUC of 110 nM hr ml. The Tmax in [2] was determined as 1 h. The compound also gave a Suppression in [3] of 0%.
Regarding `O=c1c(-c2ccc(O)cc2)coc2cc(OCCCCBr)ccc12`, in series [1], the AUC is listed as 68 nM hr ml. Moreover, the Tmax in [2] was found to be 2 h. This compound registered a Suppression in series [3] of 14%. This compound showed an IC50 in series [4] of 4000 nM. For the same compound, the Control in [5] was found to be 87.7%; in [6] it was 42.9%; in series [7], 112%; in [8] it was 116%.

A word on the Tmax: it is the time from dosing to the highest level. As usually defined, the IC50 is the concentration at which inhibition is half-maximal. As a reminder, the inhibition is the percentage by which the read-out fell short of the control.
